Data on 2 molecules can be found in ChEMBL document CHEMBL2401625, “Synthesis and evaluation of pharmacological properties of some new xanthone derivatives with piperazine moiety” (Bioorg Med Chem Lett, 2013).

Calls of active or inactive are those of the source. No cut-off for these calls is given here.

The species named for experiment [1] is Rattus norvegicus. The experiment is described as follows: Displacement of [3H]CGP-12177 from beta1-adrenergic receptor in rat cerebral cortex at 50 uM after 60 mins by scintillation counting. The format is tissue-based. On the technique in general: Loss of bound radioactivity is the signal in a displacement assay; it reports binding, not function.
The test system of experiment [2] is Mus musculus. The experiment can be described thus: Anticonvulsant activity in CF1 mouse assessed as protection against maximal electroshock-induced seizures at 30 mg/kg, ip after 0.5 hrs. The format is functional, organism-based. Set-up: dose 30 mg/kg. In outline: (§1)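 Mice given compound i.p. at 30, 100 or 300 mg/kg and tested 0.5 or 4 h after dosing. Seizures were induced by maximal electroshock (MES) or subcutaneous metrazole (ScMet). Prevention of seizures counts as protection. Result is recorded as number of animals protected over number tested.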

Experiment [3] deals with Mus musculus. The experiment is described as follows: Anticonvulsant activity in CF1 mouse assessed as protection against subcutaneous metrazole-induced seizures at 300 mg/kg, ip after 0.5 hrs. The format is functional, organism-based. Details: dose 300 mg/kg. Summed up:
as §1

Experiment [4] has as its system Mus musculus. The experiment can be described thus: Anticonvulsant activity in CF1 mouse assessed as protection against subcutaneous metrazole-induced seizures at 30 mg/kg, ip after 4 hrs. The class given is functional, organism-based. Set-up: dose 30 mg/kg. Summed up: as §1
Experiment [5] relates to Mus musculus. The experiment can be described thus: Anticonvulsant activity in CF1 mouse assessed as protection against subcutaneous metrazole-induced seizures at 100 mg/kg, ip after 4 hrs. The class given is functional, organism-based. Set-up: dose 100 mg/kg. In outline:
as §1

Experiment [6] deals with Rattus norvegicus. The experiment is described as follows: Anticonvulsant activity in Sprague-Dawley rat assessed as protection against maximal electroshock-induced seizures at 30 mg/kg, po after 1 hr. The format is functional, organism-based. Set-up: dose 30 mg/kg. In outline: (§2)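 Rats dosed orally at 30 mg/kg and tested in MES at several time points after dosing. Protection means seizures were prevented. Result is recorded as number of animals protected over number tested.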
For orientation: The maximal electroshock test induces tonic seizures with an electrical stimulus.

The subject of experiment [7] is Mus musculus. The experiment is described as follows: Anticonvulsant activity in CF1 mouse assessed as protection against maximal electroshock-induced seizures at 30 mg/kg, ip after 4 hrs. Set-up: dose 30 mg/kg. The class given is functional, organism-based. In outline:
as §1

For experiment [8], the system named is Rattus norvegicus. The experiment is described as follows: Anticonvulsant activity in Sprague-Dawley rat assessed as protection against maximal electroshock-induced seizures at 30 mg/kg, po after 0.25 hrs. The format is functional, organism-based. Set-up: dose 30 mg/kg. In outline: as §2
For experiment [9], the system named is Mus musculus. The experiment is described as follows: Anticonvulsant activity in CF1 mouse assessed as protection against maximal electroshock-induced seizures at 100 mg/kg, ip after 4 hrs. Details: dose 100 mg/kg. The class given is functional, organism-based. In outline:
as §1

Experiment [10] concerns Mus musculus. The experiment is described as follows: Anticonvulsant activity in CF1 mouse assessed as protection against maximal electroshock-induced seizures at 300 mg/kg, ip after 4 hrs. Details: dose 300 mg/kg. The format is functional, organism-based. Summed up: as §1
Experiment [11] has as its system Mus musculus. The experiment is described as follows: Anticonvulsant activity in CF1 mouse assessed as protection against subcutaneous metrazole-induced seizures at 30 mg/kg, ip after 0.5 hrs. The class given is functional, organism-based. Details: dose 30 mg/kg. In outline: as §1
Experiment [12] has as its system Rattus norvegicus. The experiment can be described thus: Anticonvulsant activity in Sprague-Dawley rat assessed as protection against maximal electroshock-induced seizures at 30 mg/kg, po after 2 hrs. The format is functional, organism-based. Details: dose 30 mg/kg. Summed up: as §2
The subject of experiment [13] is Mus musculus. The experiment is described as follows: Anticonvulsant activity in CF1 mouse assessed as protection against subcutaneous metrazole-induced seizures at 300 mg/kg, ip after 4 hrs. The class given is functional, organism-based. Set-up: dose 300 mg/kg. In outline:
as §1

In experiment [14] the test system is Rattus norvegicus. The experiment can be described thus: Anticonvulsant activity in Sprague-Dawley rat assessed as protection against maximal electroshock-induced seizures at 30 mg/kg, po after 0.5 hrs. Details: dose 30 mg/kg. The class given is functional, organism-based. In outline:
as §2

Experiment [15] deals with Mus musculus. The experiment can be described thus: Anticonvulsant activity in CF1 mouse assessed as protection against subcutaneous metrazole-induced seizures at 100 mg/kg, ip after 0.5 hrs. Set-up: dose 100 mg/kg. The format is functional, organism-based. In outline: as §1
Experiment [16] deals with 5-hydroxytryptamine receptor 7 (Homo sapiens, UniProt P34969). The experiment can be described thus: Displacement of [3H]5-CT from human 5HT7b receptor expressed in HEK293 cells after 1 hr. The format is cell-based.
Sequence of 5-hydroxytryptamine receptor 7 (P34969 whole entry): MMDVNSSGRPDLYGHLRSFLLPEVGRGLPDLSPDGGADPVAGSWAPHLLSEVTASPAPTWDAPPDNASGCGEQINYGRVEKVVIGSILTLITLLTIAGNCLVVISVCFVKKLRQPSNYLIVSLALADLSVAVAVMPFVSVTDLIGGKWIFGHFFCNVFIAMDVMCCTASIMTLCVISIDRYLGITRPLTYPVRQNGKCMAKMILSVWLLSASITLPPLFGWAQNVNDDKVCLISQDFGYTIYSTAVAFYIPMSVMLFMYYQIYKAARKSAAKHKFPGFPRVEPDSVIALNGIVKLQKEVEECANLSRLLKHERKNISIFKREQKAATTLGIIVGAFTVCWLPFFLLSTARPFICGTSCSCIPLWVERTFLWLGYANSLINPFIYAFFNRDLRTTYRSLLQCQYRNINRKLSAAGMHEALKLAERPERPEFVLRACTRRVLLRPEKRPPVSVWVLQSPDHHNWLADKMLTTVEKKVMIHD
Experiment [17] can be described thus: Displacement of [3H]CGP-12177 from beta1-adrenergic receptor in rat cerebral cortex after 60 mins by scintillation counting. The format is tissue-based. Summed up: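 Radioligand binding on rat brain tissue membranes, run in 96-well format. Ki was calculated by the Cheng–Prusoff equation.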
In experiment [18] the target is T1, Adrenergic receptor alpha-1 (Rattus norvegicus, UniProt P15823+P23944+P43140).
T1 sequence (P15823 whole entry): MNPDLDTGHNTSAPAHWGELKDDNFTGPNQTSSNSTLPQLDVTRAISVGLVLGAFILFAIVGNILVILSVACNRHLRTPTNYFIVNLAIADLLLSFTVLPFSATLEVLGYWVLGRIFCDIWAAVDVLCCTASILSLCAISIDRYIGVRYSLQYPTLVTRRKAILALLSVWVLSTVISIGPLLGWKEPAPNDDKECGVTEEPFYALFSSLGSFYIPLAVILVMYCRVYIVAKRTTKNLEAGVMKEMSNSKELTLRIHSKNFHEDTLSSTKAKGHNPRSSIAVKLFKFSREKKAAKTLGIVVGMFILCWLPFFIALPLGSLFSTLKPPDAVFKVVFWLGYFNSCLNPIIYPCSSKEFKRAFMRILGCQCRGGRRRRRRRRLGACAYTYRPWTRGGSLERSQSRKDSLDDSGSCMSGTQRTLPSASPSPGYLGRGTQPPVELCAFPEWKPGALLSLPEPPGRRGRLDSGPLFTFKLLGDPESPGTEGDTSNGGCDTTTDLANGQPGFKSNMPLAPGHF
T1 sequence (P23944 whole entry): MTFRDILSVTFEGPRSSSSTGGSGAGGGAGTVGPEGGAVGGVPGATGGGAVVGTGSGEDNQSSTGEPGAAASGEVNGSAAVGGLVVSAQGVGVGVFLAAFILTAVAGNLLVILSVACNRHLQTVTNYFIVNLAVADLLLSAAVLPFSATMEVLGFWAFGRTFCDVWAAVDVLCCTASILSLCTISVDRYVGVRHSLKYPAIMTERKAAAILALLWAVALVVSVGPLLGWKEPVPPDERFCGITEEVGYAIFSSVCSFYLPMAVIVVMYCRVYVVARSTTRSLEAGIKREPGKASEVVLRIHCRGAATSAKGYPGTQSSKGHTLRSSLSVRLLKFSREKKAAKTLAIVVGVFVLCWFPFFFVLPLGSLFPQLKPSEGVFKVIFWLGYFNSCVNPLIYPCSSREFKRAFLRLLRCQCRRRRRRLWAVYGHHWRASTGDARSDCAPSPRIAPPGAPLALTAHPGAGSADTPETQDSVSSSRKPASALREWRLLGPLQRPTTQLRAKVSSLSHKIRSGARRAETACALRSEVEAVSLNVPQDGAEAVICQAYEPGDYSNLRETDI
T1 sequence (P43140 whole entry): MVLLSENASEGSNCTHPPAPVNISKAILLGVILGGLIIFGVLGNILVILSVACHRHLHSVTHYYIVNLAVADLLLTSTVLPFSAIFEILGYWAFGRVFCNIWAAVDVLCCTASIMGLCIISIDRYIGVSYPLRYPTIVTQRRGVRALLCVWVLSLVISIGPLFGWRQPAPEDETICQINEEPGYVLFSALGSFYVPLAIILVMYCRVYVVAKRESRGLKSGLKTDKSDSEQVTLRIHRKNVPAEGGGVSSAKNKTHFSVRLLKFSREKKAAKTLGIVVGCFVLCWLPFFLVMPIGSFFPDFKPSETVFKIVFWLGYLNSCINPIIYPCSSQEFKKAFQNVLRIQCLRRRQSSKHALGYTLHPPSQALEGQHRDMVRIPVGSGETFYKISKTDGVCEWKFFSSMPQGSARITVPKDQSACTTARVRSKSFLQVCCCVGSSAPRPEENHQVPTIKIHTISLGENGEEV
The experiment can be described thus: Displacement of [3H]prazosin from alpha1-adrenergic receptor in rat cerebral cortex after 30 mins by scintillation counting. The format is tissue-based. In outline:
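Radioligand binding on rat brain tissue membranes, run in 96-well format. [3H]prazosin was used for α1 (n = 2) and [3H]CGP-12177 for β1 (n = 2). Ki was calculated by the Cheng–Prusoff equation.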

Experiment [19] has as its target T2, 5-hydroxytryptamine receptor 1A (Homo sapiens, UniProt P08908).
T2 sequence (P08908 whole entry): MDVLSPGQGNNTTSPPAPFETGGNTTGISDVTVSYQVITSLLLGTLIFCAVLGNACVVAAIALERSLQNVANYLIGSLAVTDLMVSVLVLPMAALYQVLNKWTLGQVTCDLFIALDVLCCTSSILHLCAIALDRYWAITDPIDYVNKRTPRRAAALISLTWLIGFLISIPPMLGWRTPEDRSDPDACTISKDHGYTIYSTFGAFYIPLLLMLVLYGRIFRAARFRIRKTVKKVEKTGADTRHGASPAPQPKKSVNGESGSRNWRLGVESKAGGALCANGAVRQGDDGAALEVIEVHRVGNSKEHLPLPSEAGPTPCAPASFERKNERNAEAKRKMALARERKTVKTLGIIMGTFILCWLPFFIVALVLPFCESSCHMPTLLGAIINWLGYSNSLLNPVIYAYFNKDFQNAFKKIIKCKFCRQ
The experiment can be described thus: Displacement of [3H]8-OH-DPAT from human 5HT1A receptor expressed in HEK293 cells after 1 hr. The class given is cell-based.

Experiment [20] deals with 5-hydroxytryptamine receptor 6 (Homo sapiens, UniProt P50406). The experiment is described as follows: Displacement of [3H]LSD from human 5HT6 receptor expressed in HEK293 cells after 1 hr. The format is cell-based.
Sequence of 5-hydroxytryptamine receptor 6 (P50406 whole entry): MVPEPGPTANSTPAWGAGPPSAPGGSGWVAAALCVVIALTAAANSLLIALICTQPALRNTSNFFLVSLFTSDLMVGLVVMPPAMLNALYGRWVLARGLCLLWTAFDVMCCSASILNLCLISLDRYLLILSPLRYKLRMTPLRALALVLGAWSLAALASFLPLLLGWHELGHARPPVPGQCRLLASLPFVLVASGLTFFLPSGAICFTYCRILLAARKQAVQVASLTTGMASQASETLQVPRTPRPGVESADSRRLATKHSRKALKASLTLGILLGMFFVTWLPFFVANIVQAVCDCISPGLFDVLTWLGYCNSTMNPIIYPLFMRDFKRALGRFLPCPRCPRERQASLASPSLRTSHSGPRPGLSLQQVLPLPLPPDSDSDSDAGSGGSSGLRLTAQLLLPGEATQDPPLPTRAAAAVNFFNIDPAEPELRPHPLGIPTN

Take `COc1ccc2c(=O)c3cc(CN4CCN(C)CC4)ccc3oc2c1`: the inhibition entry in [1] is “inactive”. In addition, the result in [2], in [3], in experiment [4], in experiment [5], in [6] and in experiment [7] was inactive. Further, the result in experiment [8], in [9], in [11], in experiment [12], in [13] and in experiment [14] was inactive. For the same molecule, the result in experiment [15] was inactive. Also, the outcome in experiment [10] was Active.

`COc1ccc2c(=O)c3cc(CN4CCN(c5ccccc5OC)CC4)ccc3oc2c1.Cl`: the Ki – broadly, the equilibrium dissociation constant of an inhibitor or competing ligand from its target – was 1140 nM in [16]; above 30000 nM in experiment [17]; 380 nM in experiment [18]; 429 nM in experiment [19]; 13600 nM in experiment [20].
